Two compounds from ChEMBL document CHEMBL1121686 (J Med Chem, 1981) can be followed below.

A short description of data set [1]: (§1) Percent total excretion of 3-(thiomethyl)acetaminophen glucuronide. Type of data set: ADME. The method, boiled down:
(§2)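 Urine was collected for 48 h from dosed rats or mice kept in metabolic cages. It was filtered (0.5 μm) and separated by reverse-phase HPLC at 2 mL/min, starting in phosphate-buffered solvent at pH 7.2. After a 4 min delay, methanol was raised linearly to 50% over 18 min. Detection was at 254 and 280 nm. Each metabolite was quantified from peak area using response factors from standards and expressed as % of total excreted metabolites.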

Data set [2] has as its system Rattus norvegicus. Put plainly: (§3) Percent dose excreted in 0-48 hours administered ip to male rat. Type of data set: functional. The gist of the method:
(§4)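 Young adult male Sprague-Dawley rats were dosed i.p. with N-hydroxyacetaminophen in aqueous solution at 1.0 and 2.0 mmol/kg. Animals were held in metabolic cages with standard feed and water ad libitum, and urine was collected over 48 h. Quantitation was by gradient HPLC, using response factors from standard solutions.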

A short description of data set [3]: (§5) Percent total excretion of N-methoxyacetaminophen glucuronide. Type of data set: ADME. The gist of the method: as §2
The subject of data set [4] is Rattus norvegicus. Put plainly: The compound tested for toxicity in liver against male rat after intraperitoneal administration of 2.0 mmol/kg. Type of data set: organism-based. The settings on record: in vivo, ip. The gist of the method:
(§6)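 Young adult male Sprague-Dawley rats dosed intraperitoneally at 1.0 or 2.0 mmol/kg in aqueous solution. Animals were kept in metabolic cages with food and water ad libitum, and urine was collected over 48 h. Liver and kidney were examined histologically at 48 h. Liver was graded as vacuolation (1+) or centrilobular necrosis (2+, 3+, 4+); kidney was graded as deep cortical tubular necrosis.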

Data set [5] relates to Rattus norvegicus. The description is as §3. Type of data set: ADME, organism-based. Conditions: in vivo. The gist of the method:
as §4

A short description of data set [6]: (§7) Percent total excretion of N-methoxyacetaminophen sulfate. Type of data set: ADME. The gist of the method: as §2
Data set [7] is filed under the species Rattus norvegicus. Put plainly: (§8) Percent total excretion of 3-methoxyacetaminophen glucuronide. Type of data set: functional. The gist of the method: as §2
Data set [8] is filed under the species Rattus norvegicus. Put plainly: (§9) Percent total excretion of 3-(thiomethyl)acetaminophen sulfate. Type of data set: functional. The method, boiled down:
as §2

Data set [9] can be described thus: (§10) Percent total excretion of acetaminophen-mercapturic acid. Type of data set: ADME. The method, boiled down: as §2
Data set [10] has as its system Mus musculus. Put plainly: Percent dose excreted in 0-48 hours administered ip to male mouse. Type of data set: ADME, organism-based. Conditions: in vivo. The method, boiled down: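 Young adult male Swiss mice, previously housed on pine wood-chip bedding, received N-hydroxyacetaminophen in aqueous solution i.p. at 2.0 mmol/kg. They were then kept in metabolic cages with standard feed and water ad libitum. Urine was collected for 48 h and analysed by gradient reverse-phase HPLC, with peak areas calibrated against standard solutions.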

Data set [11] is filed under the species Rattus norvegicus. Described as §7. Type of data set: functional. The method, boiled down:
as §2

The test system of data set [12] is Mus musculus. Put plainly: The compound tested for toxicity in liver against male mouse after intraperitoneal administration of 2.0 mmol/kg. The settings on record: in vivo, ip.
The test system of data set [13] is Rattus norvegicus. Put plainly: The compound tested for toxicity in kidney against male rat after intraperitoneal administration of 1.0 mmol/kg. The settings on record: in vivo, ip. Type of data set: organism-based. The method, boiled down:
as §6

Data set [14] concerns Rattus norvegicus. Put plainly: The compound tested for toxicity in kidney against male rat after intraperitoneal administration of 2.0 mmol/kg; Positive. Type of data set: organism-based. Conditions: in vivo, ip. The gist of the method: as §6
Data set [15] has as its system Rattus norvegicus. Put plainly: The compound tested for toxicity in liver against male rat after intraperitoneal administration of 1.0 mmol/kg. Conditions: in vivo, ip. Type of data set: organism-based. The gist of the method:
as §6

For data set [16], the species on record is Rattus norvegicus. Put plainly: Percent total excretion of acetaminophen sulfate. Type of data set: functional. The method, boiled down: as §2
For data set [17], the species on record is Rattus norvegicus. Put plainly: Percent total excretion of acetaminophen cysteine conjugate. Type of data set: functional. The gist of the method: as §2
A short description of data set [18]: as §9. Type of data set: ADME. The gist of the method:
as §2

Data set [19] is described as follows: (§11) Percent total excretion of acetaminophen glucuronide. Type of data set: ADME. The method, boiled down:
as §2

Data set [20] is described as follows: (§12) Percent total excretion of acetaminophen. Type of data set: ADME. The gist of the method:
as §2

For data set [21], the species on record is Rattus norvegicus. The description is as §12. Type of data set: functional. The method, boiled down:
as §2

The species entered for data set [22] is Rattus norvegicus. Described as §5. Type of data set: functional. The gist of the method: as §2
The subject of data set [23] is Mus musculus. Put plainly: The compound tested for toxicity in kidney against male mouse after intraperitoneal administration of 2.0 mmol/kg. Type of data set: organism-based. The settings on record: in vivo, ip. The method, boiled down:
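Young adult male Swiss mice given a single intraperitoneal dose of 2.0 mmol/kg in aqueous solution. Animals were held in metabolic cages with standard feed and water ad libitum, and urine was collected for 48 h. At 48 h, liver and kidneys were taken for histology. Liver was scored as vacuolation (1+) or centrilobular necrosis (2+ to 4+); kidney was scored as deep cortical tubular necrosis.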

The species named for data set [24] is Rattus norvegicus. The data set is described as §10. Type of data set: functional. The method, boiled down: as §2
The nature of data set [25]: as §8. Type of data set: ADME. The method, boiled down:
as §2

The species entered for data set [26] is Rattus norvegicus. The description is as §1. Type of data set: functional. The gist of the method: as §2
For data set [27], the species on record is Rattus norvegicus. The description is as §11. Type of data set: functional. The gist of the method:
as §2

Data set [28] can be described thus: Percent of total excretion of N-hydroxyacetaminophen sulfate. Type of data set: ADME. The method, boiled down:
as §2

Data set [29] can be described thus: Percent of total excretion of acetaminophen cysteine conjugate. Type of data set: ADME. The method, boiled down: as §2
For data set [30], the system named is Mus musculus. Put plainly: The compound tested for toxicity in kidney against female mouse after intravenous administration of 2.0 mmol/kg; Normal. Type of data set: organism-based. Conditions: in vivo. The gist of the method:
(§13)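 Young adult female Swiss mice, previously housed on pine wood-chip bedding. The sodium salt was given in aqueous solution at 2.0 mmol/kg intravenously or 10 mmol/kg intragastrically. Animals were housed in metabolic cages with feed and water ad libitum for 48 h, with urine collected throughout. At 48 h, liver and kidneys were assessed histologically. Liver was graded as vacuolation (1+) or centrilobular necrosis (2+ to 4+); kidney was graded as deep cortical tubular necrosis.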

Data set [31] can be described thus: Percent of total excretion of acetaminophen. Type of data set: ADME. The method, boiled down: as §2
A short description of data set [32]: Percent of total excretion of N-hydroxyacetaminophen glucuronide. Type of data set: ADME. The gist of the method: as §2
For data set [33], the system named is Mus musculus. Put plainly: The compound tested for toxicity in kidney against female mouse after intragastric administration of 10.0 mmol/kg; Normal. The settings on record: in vivo.
Data set [34] in a line: Percent of total excretion of 3-(thiomethyl)acetaminophen glucuronide. Type of data set: ADME. The gist of the method: as §2
Data set [35] can be described thus: Percent of total excretion of N-methoxyacetaminophen glucuronide. Type of data set: ADME. The method, boiled down:
as §2

Data set [36] can be described thus: Percent of total excretion of acetaminophen-mercapturic acid. Type of data set: ADME. The gist of the method:
as §2

The subject of data set [37] is Mus musculus. Put plainly: The compound tested for toxicity in liver against female mouse after intravenous administration of 2.0 mmol/kg; signifies centrilobular necrosis of liver. Type of data set: organism-based. The settings on record: in vivo. The gist of the method:
as §13

A short description of data set [38]: Percent of total excretion of 3-methoxyacetaminophen glucuronide. Type of data set: ADME. The gist of the method:
as §2

The nature of data set [39]: Percent of total excretion of acetaminophen sulfate. Type of data set: ADME. The gist of the method: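 Rats (male Sprague-Dawley, 1.0 or 2.0 mmol/kg ip) and Swiss mice (males 2.0 mmol/kg ip; females 2.0 mmol/kg iv or 10 mmol/kg intragastric) dosed in aqueous solution. Urine was collected over 0–48 h in metabolic cages. Filtered urine went through gradient HPLC (pH 7.2 buffer, 0→50% methanol; 254/280 nm), quantified against standard peak-area response factors. Values are % of total excreted metabolites.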

Data set [40] in a line: Percent of total excretion of N-methoxyacetaminophen sulfate. Type of data set: ADME. The gist of the method:
as §2

Data set [41] is described as follows: Percent of total excretion of acetaminophen glucuronide. Type of data set: ADME. The method, boiled down: as §2
For data set [42], the system named is Mus musculus. Put plainly: The compound tested for toxicity in liver against female mouse after intragastric administration of 10 mmol/kg; signifies centrilobular necrosis of liver. Type of data set: organism-based. Conditions: in vivo, po. The method, boiled down:
as §13

Data set [43] in a line: Percent of total excretion of 3-(thiomethyl)acetaminophen sulfate. Type of data set: ADME. The method, boiled down:
as §2

Each structure is given as a SMILES string. Values joined by “and” are separate entries in the source; they are usually repeats but may differ in a detail not shown here. Identical values can stand only once.

For `CC(=O)N(O)c1ccc(O)cc1`, the Total excretion in [1] was 2% and 4.1%; in [3] it was 2.3% and 3.4%; in [6] it was 2.7% and 3%; in the data set filed under Rattus norvegicus [7], 0%; in the data set filed under Rattus norvegicus [8], 5.1%; in [9] it was 13.2% and 6.1%. For the same compound, the Total excretion is 8.1% in the data set listed under Rattus norvegicus [11]; 51.3% in the data set listed under Rattus norvegicus [16]; 0% in the data set filed under Rattus norvegicus [17]; 9% and 15.9% in data set [18]; 18% and 25.9% in [19]; 5% and 4.5% in data set [20]. Also, the Total excretion turned out to be 7% in the data set filed under Rattus norvegicus [21]; 1.5% in the data set listed under Rattus norvegicus [22]; 14.5% in the data set filed under Rattus norvegicus [24]; 0% in [25]; 1.9% in the data set filed under Rattus norvegicus [26]; 10.8% in the data set filed under Rattus norvegicus [27]. Moreover, the Dose in the data set with Rattus norvegicus [2] was 70.9%; in the data set on Rattus norvegicus [5], 55%; with Mus musculus [10], 41.5%. Moreover, the Toxicity is listed as 0 in the data set on Rattus norvegicus [4]; 2 in the data set on Mus musculus [12]; 0 with Rattus norvegicus [13]; “Positive” in the data set on Rattus norvegicus [14]; 0 in the data set with Rattus norvegicus [15]; 0 with Mus musculus [23].
As for `CC(=O)Nc1ccc(O)cc1` [ACETAMINOPHEN], the Total excretion in [28] was 0%; in data set [29], 2.9% and 10.4%; in [31] it was 11.9% and 12.1%; in [32], 0%; in data set [34], 0.7% and 0.6%; in data set [35], 0%. Moreover, the Total excretion in data set [36] was 3.5% and 3.8%; in data set [38], 0%; in data set [39], 13.8% and 13.3%; in data set [40], 0%; in data set [41] it was 64% and 58.4%; in data set [43] it was 3.3% and 1.5%. The Toxicity was 0 in the data set on Mus musculus [30], 0 in the data set with Mus musculus [33], 2 with Mus musculus [37] and 3 in the data set on Mus musculus [42].
